RGS4 pot – RGS4 potentiators or activators, primary screen, cell-based, HEK293 M3R inducible RGS4, calcium flux | carbachol calcium flux Fluo4; active compounds read low | B-score at 10 µM | hit rate 0.92% among 310,000 | AID 463111, 2010;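 active = B-score of the integrated calcium signal more than 4 SD below the library mean, with starting fluorescence not abnormally high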;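 also: negative B-score means reduced calcium response which marks RGS4 activation or potentiation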
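Material: M3R-expressing HEK293 line, RGS4 induced by doxycycline | Schedule: Overnight RGS4 induction, 30 min dye load 37 °C, 20 min compound RT | Measured by: Fluo4 fluorescence kinetic imaging of calcium | Read-out: Integrated calcium ratio converted to B score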
MrgX1 antagonist – antagonists of human MrgX1 receptor, primary screen, HEK293 cells, Fluo-4 calcium flux. B-score at 10 µM. hit rate 1.3% among 310,000. Mas-related G-protein coupled receptor member X1 (Homo sapiens), Q96LB2. BAM8-22 antagonism; active compounds read low. AID 588676, 2011;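 active = calcium-response B-score plate-corrected more than 3 library SD below zero, starting fluorescence within 5 deviations, no agonist response on first addition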;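 also: peak minus trough fluorescence over baseline after final BAM8-22 challenge near maximal dose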
Target sequence (Q96LB2 whole entry, looked up): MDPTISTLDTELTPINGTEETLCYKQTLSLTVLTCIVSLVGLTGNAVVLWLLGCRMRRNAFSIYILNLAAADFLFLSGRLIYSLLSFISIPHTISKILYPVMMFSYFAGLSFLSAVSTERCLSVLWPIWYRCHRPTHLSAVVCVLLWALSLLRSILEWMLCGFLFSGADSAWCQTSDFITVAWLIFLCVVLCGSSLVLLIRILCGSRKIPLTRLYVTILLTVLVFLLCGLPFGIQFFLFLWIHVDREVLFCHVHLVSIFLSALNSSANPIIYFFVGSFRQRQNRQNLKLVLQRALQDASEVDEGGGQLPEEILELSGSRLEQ
RGS4 inh – RGS4 inhibitors, primary screen, cell-based, HEK293 M3R inducible RGS4, calcium flux; B-score at 10 µM; hit rate 0.45% among 310,000; Fluo-4 calcium flux; active compounds read high; triggered by carbachol at its EC20; AID 463165, 2010; Regulator of G-protein signaling 4 (Homo sapiens), P49798;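 active = B-score, a plate-corrected calcium signal, over three deviations above library mean, with baseline fluorescence within five deviations of library mean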;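 also: RGS4 expression induced by doxycycline in cells with stable M3 receptor; B-score is computed from the integrated fluorescence ratio over baseline after carbachol; higher B-score means a larger calcium signal and so more RGS4 inhibition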
Target sequence (P49798 whole entry, looked up): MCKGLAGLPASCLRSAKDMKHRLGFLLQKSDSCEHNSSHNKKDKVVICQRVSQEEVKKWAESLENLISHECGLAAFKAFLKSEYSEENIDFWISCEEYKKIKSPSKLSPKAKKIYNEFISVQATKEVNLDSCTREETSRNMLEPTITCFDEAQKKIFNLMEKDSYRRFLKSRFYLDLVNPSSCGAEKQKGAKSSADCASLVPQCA
MrgX1 agonist – agonists of human MrgX1 receptor, primary screen, HEK293 cells, Fluo-4 calcium flux. Fluo-4 calcium fluorescence, agonist mode; active compounds read high. B-score at 10 µM. hit rate 0.44% among 310,000. AID 588627, 2011;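 active = calcium response B-score plate-corrected fluorescence ratio at least 3 library SD, with starting fluorescence B-score inside 5 SD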
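Test system: Stable human MrgX1 HEK293 cell line | Schedule: Overnight plating before 1 h dye loading | Read-out basis: Baseline-normalised fluorescence change ratio, B-scored | Detection: Kinetic calcium dye fluorescence, Fluo-4 NW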
MrgX1 PAM – positive allosteric modulators of MrgX1, primary screen, HEK293 cells, Fluo-4 calcium flux. Mas-related G-protein coupled receptor member X1 (Homo sapiens), Q96LB2. hit rate 0.63% among 310,000. FDSS; active compounds read high. B-score at 10 µM;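 active = plate-corrected calcium response at least 3 library SD above typical, normal starting fluorescence, not activating the receptor alone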;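 also: compound read alongside a low EC10 to EC30 dose of BAM8-22 agonist; peak minus trough fluorescence over baseline measured at the second addition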
RGS4 block valid – enhanced carbachol calcium response, M3R/RGS4 cells, RGS4 inhibitor project, cell-based, validation screen, HEK293 M3R/RGS4, calcium flux; shares compounds with RGS4 inh; AID 492999, 2010; hit rate 65% among 1,700; carbachol calcium Fluo-4 fluorescence; carbachol added at its EC20; 0 = buffer wells, 100 = carbachol control; calcium response, % at 10 µM;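 active = duplicate-averaged calcium response above the buffer-only control mean plus 5 SD of those controls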;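 also: integrated fluorescence ratio F max minus min over baseline F0; higher response in RGS4-induced cells means RGS4 inhibition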
RGS4 uninduced – carbachol calcium response in non-induced M3R cells, confirmation, counter-screen for RGS4 inhibitor project, cell-based, HEK293 M3R | shares compounds with RGS4 inh | carbachol calcium Fluo-4; submaximal (EC20) carbachol stimulus; buffer wells 0%, carbachol control wells 100% | activity (percent), % at 10 µM | hit rate 20% among 1,900; call rule not given here;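 also: RGS4 induction absent so cells express M3R without RGS4; higher means more calcium signal and flags a non-specific hit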
RGS4 inh ctr2 – signal in non-induced cells without carbachol, RGS4 inhibitor counter-screen | hit rate 22% among 1,900 | shares compounds with RGS4 inh | HEK293 M3R/RGS4 non-induced, Fluo-4 calcium, no carbachol; normalised: buffer wells 0%, carbachol wells 100% | calcium response (agonist-mode artifact), % at 10 µM;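 active = duplicate-averaged calcium rise in uninduced cells above buffer wells' mean plus 5 SD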
Hits are given with their value; n = inactive; x = not tested or not shown. Hits are enriched below; roughly 3.5% of the tested compounds scored in any of these assays.

SMILES | RGS4 pot | MrgX1 antagonist | RGS4 inh | MrgX1 agonist | MrgX1 PAM | RGS4 block valid | RGS4 uninduced | RGS4 inh ctr2
Cc1cc(C)c2[nH]c(=O)c(C(c3nnnn3C(C)(C)C)N(Cc3ccco3)CC3CCCO3)cc2c1 (stereo unspecified) | n | n | n | n | n | n | n | n
O=C(Nc1ccc(Cl)cc1)OCc1cc(-c2ccccc2Cl)on1 | n | n | n | n | n | x | x | x
Clc1ccc2[nH]c3c(c2c1)CCc1cn[nH]c1-3 | n | n | 11 | n | n | 75% | 40% | 27%
c1ccc(Nc2nc(N3CCCC3)nc(N3CCCC3)n2)cc1 | n | n | n | n | n | x | x | x
CCN(CC)C(=O)Cn1nnc(-c2ccc(S(C)(=O)=O)cc2)n1 | n | n | n | n | n | x | x | x
C/C(=N\OCC(=O)OCC(=O)NC(=O)c1ccc(OC(F)F)cc1)c1ccc2c(c1)OCO2 | n | n | n | n | n | x | x | x
COc1ccc(C(=O)N2CCNC(=O)C2CC(=O)Nc2cc(Cl)ccc2OC)cc1 (stereo unspecified) | n | n | n | n | n | x | x | x
COc1cc(/C=N/NC(=O)c2ccccn2)ccc1OC(=O)c1ccc(Br)cc1 | n | n | n | n | n | x | x | x
COc1cc(NC(=O)c2cc(C)no2)cc(OC)c1OC | n | n | n | n | n | x | x | x
Fc1ccccc1C1c2[nH]c3ccccc3c2CCN1Cc1ccoc1 (stereo unspecified) | n | n | n | n | n | x | x | x
COc1cc2nc(Nc3ccc(C)c(Cl)c3)nc(N)c2cc1OC | n | n | n | n | n | x | x | x
O=c1nc2sc3ccccc3n2c(=O)n1-c1ccc(Cl)cc1 | n | n | n | n | n | x | x | x
Oc1[nH]c2ccc(Br)cc2c1N=NC(=S)Nc1ccc(F)cc1 | n | n | 7.3 | n | n | 12% | n | n
O=C(CCN1CCN(c2ccccc2)CC1)c1ccc(Br)cc1 | n | n | 27 | n | n | 16% | n | n
Cc1ccc(Cn2nc(C)c(NC(=O)CCCn3nc(C)c([N+](=O)[O-])c3C)c2C)cc1 | n | n | n | n | n | x | x | x
CCCCC(CC)C(=O)Nc1ccc(C)c(O)c1 (stereo unspecified) | n | n | n | n | n | x | x | x
O=C(c1ccco1)N1CCN(CC(O)COc2ccc3oc4ccccc4c3c2)CC1 (stereo unspecified) | n | n | n | n | n | x | x | x
Cc1ccc(C=Nc2ccc(N(C)C)cc2)o1 | n | n | 5.3 | n | n | 10% | n | n
CCCN1C(=O)/C(=C/c2nc3ccccc3c(=O)[nH]2)c2ccccc21 | n | n | 11 | n | n | 8.5% | n | n
CCCC(=O)Nc1cccc(NC(=O)c2ccc3c(c2)OCCO3)c1 | n | n | n | n | n | x | n | n
Nn1c(Cc2cccc3ccccc23)nnc1SCCOc1ccc(F)cc1 | n | n | 6.5 | n | n | n | n | n
COc1ccc(N(CC(=O)NCC(C)C)S(=O)(=O)c2ccccc2)cc1 | n | n | n | n | n | x | x | x
Cc1cccc(N/N=C(\C(N)=O)C2=NC(C)(C)Cc3ccccc32)c1 | n | n | n | n | 13 | x | n | n
Cc1cccc2cc(CN(Cc3nnnn3C3CCCCC3)C3CCCC3)c3nnnn3c12 | n | n | n | n | n | x | x | x
Cc1cc(C(F)F)n2nc(C(=O)Nc3sc4c(c3C#N)CCC4)nc2n1 | n | n | n | n | n | x | x | x
SMILES | RGS4 pot | MrgX1 antagonist | RGS4 inh | MrgX1 agonist | MrgX1 PAM | RGS4 block valid | RGS4 uninduced | RGS4 inh ctr2
Cc1cc(O)c(C(=O)Nc2cccc(Cl)c2)c(=O)n1C | n | n | n | n | n | x | x | x
CC(C)Sc1cc(N2CCOCC2)nc(-c2ccc(Cl)cc2)n1 | n | n | 5.2 | n | n | 12% | 28% | n
CCCCNc1c(C(=O)OCC)c(C)nc2c1cnn2CC | n | n | 10.2 | n | n | 7.5% | 28.5% | n
COc1ccc2[nH]c(=O)c(C(c3nnnn3C(C)(C)C)N(Cc3ccco3)CC3CCCO3)cc2c1 (stereo unspecified) | n | n | n | n | n | x | n | 7.0%
Cc1nn2c(-c3ccccc3)ccnc2c1Br | n | n | n | n | n | n | n | n
CCN(CCCNC(=O)CN1C(=O)COc2ccc(S(=O)(=O)N3CCC(C)CC3)cc21)Cc1ccccc1 | n | n | n | n | n | x | x | x
COc1ccc(Cl)cc1C(=O)Nc1ccc(CN2CCCCC2)cc1 | n | n | n | n | n | x | x | x
CN(Cc1ccccn1)C(=O)CC1C(=O)NCCN1Cc1ccc(F)cc1Cl (stereo unspecified) | n | n | n | n | n | n | n | 13.5%
CN(Cc1cnccn1)C(=O)CC1C(=O)NCCN1Cc1ccc(F)cc1Cl (stereo unspecified) | n | n | 4.81 | n | n | n | n | 82.5%
Nc1cccc(C(=O)OCC(=O)Nc2cccc3c2C(=O)c2ccccc2C3=O)c1 | n | n | 4.9 | n | n | 5.0% | n | 14%
COc1ccccc1CN1CC(C(=O)NC2CCOCC2)CCC1=O (stereo unspecified) | n | n | n | n | n | x | x | x
Cc1ccc(-c2nn(-c3ccccc3)cc2/C=N/n2c(-c3cccs3)n[nH]c2=S)cc1 | n | n | n | n | n | x | x | x
O=C(Oc1cccc2cccnc12)c1ccco1 | n | n | n | n | n | x | x | x
CC(C)(CC(=O)O)CC(=O)N1CCN(c2cc(C(F)(F)F)nc3ccccc23)CC1 | n | n | 5 | n | n | n | n | n
CCn1c2ccccc2c2cc(C3C(C#N)=C(N)Oc4n[nH]c(COC)c43)ccc21 (stereo unspecified) | n | n | 25 | n | n | 39% | 34% | n
CSc1ccccc1OCc1cc(C(=O)NCCC2CCCCO2)no1 (stereo unspecified) | n | n | 10.7 | n | n | n | n | n
COc1ccccc1N(CC(=O)NCCN1CCOCC1)S(=O)(=O)c1ccccc1 | n | n | n | n | n | x | x | x
CC1(C)CC(NC(=O)c2coc(=O)c(Br)c2)CC(C)(C)N1 | n | n | 4.7 | n | n | 17% | n | n
Cc1ccccc1NC(=O)c1ccco1 | n | n | n | n | n | x | x | x

Screens (PubChem BioAssay)
